According to ChEMBL document CHEMBL1143122, “Novel analogs of D-e-MAPP and B13. Part 1: synthesis and evaluation as potential anticancer agents” (Bioorg Med Chem, 2008):

Assays:
LOX IMVI = assay: Antiproliferative activity against human LOXIMVI cells after 48 hrs; assay type: functional
How it was run: (§1)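 NCI 60-cell screen. Cells were grown in RPMI 1640 with 5% FBS and 2 mM L-glutamine, then plated at 5,000–40,000 cells/well according to doubling time and preincubated for 24 h at 37 °C in 5% CO2. Compounds were dissolved in DMSO at 400× the top final concentration and tested at five 10-fold dilutions from 10−4 to 10−8 M for 48 h. Growth was read spectrophotometrically; GI50 is 50% net protein reduction.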

M14 = assay: Antiproliferative activity against human M14 cells after 48 hrs; assay type: functional; conditions: M14, 48 h; how it was run: as §1
SK-MEL-2 = assay: Antiproliferative activity against human SKMEL2 cells after 48 hrs; assay type: functional; conditions: SK-MEL-2, 48 h; how it was run: as §1
UACC-257 = assay: Antiproliferative activity against human UACC257 cells after 48 hrs; assay type: functional; conditions: UACC-257, 48 h
How it was run: (§2)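 NCI 60-cell-line screen. Lines grown in RPMI 1640 with 5% fetal bovine serum and 2 mM L-glutamine, plated at 5,000–40,000 cells/well according to doubling time, left 24 h at 37 °C in 5% CO2. Drug stocks in DMSO at 400-fold the top final concentration. Five 10-fold dilutions, 10−4 to 10−8 M, incubated 48 h. Growth read spectrophotometrically as net protein; GI50 taken as 50% reduction.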

UACC-62 = assay: Antiproliferative activity against human UACC62 cells after 48 hrs; assay type: functional; conditions: UACC-62, 48 h; how it was run: as §2
OVCAR-3 = assay: Antiproliferative activity against human OVCAR-3 cells after 48 hrs; assay type: functional; conditions: OVCAR-3, 48 h; how it was run: as §1
SK-OV-3 = assay: Antiproliferative activity against human SKOV3 cells after 48 hrs; assay type: functional; conditions: SK-OV-3, 48 h; how it was run: as §1
A498 = assay: Antiproliferative activity against human A498 cells after 48 hrs; assay type: functional; conditions: A498, 48 h; how it was run: as §1
CAKI-1 = assay: Antiproliferative activity against human CAKI1 cells after 48 hrs; assay type: functional; conditions: CAKI-1, 48 h; how it was run: as §1
RXF 393 = assay: Antiproliferative activity against human RXF393 cells after 48 hrs; assay type: functional; conditions: RXF 393, 48 h; how it was run: as §1
SN12C = assay: Antiproliferative activity against human SN12C cells after 48 hrs; assay type: functional; how it was run: as §1
TK-10 = assay: Antiproliferative activity against human TK10 cells after 48 hrs; assay type: functional; conditions: TK-10, 48 h; how it was run: as §2
PC-3 = assay: Antiproliferative activity against human PC3 cells after 48 hrs; assay type: functional; conditions: PC-3, 48 h; how it was run: as §1
DU-145 = assay: Antiproliferative activity against human DU145 cells after 48 hrs; assay type: functional; conditions: DU-145, 48 h; how it was run: as §1
MDA-MB-435 = assay: Antiproliferative activity against human MDA-MB-435 cells after 48 hrs; assay type: functional; how it was run: as §1
T47D = assay: Antiproliferative activity against human T47D cells after 48 hrs; assay type: functional; how it was run: as §2
HOP-62 = assay: Antiproliferative activity against human HOP62 cells after 48 hrs; assay type: functional; conditions: HOP-62, 48 h; how it was run: as §1
NCI-H226 = assay: Antiproliferative activity against human NCI-H226 cells after 48 hrs; assay type: functional; conditions: NCI-H226, 48 h; how it was run: as §1
NCI-H322M = assay: Antiproliferative activity against human NCI-H322M cells after 48 hrs; assay type: functional; how it was run: as §1
NCI-H522 = assay: Antiproliferative activity against human NCI-H522 cells after 48 hrs; assay type: functional; conditions: NCI-H522, 48 h; how it was run: as §1
HCC 2998 = assay: Antiproliferative activity against human HCC2998 cells after 48 hrs; assay type: functional; conditions: HCC 2998, 48 h; how it was run: as §1
HCT-116 = assay: Antiproliferative activity against human HCT116 cells after 48 hrs; assay type: functional; conditions: HCT-116, 48 h; how it was run: as §1
HCT-15 = assay: Antiproliferative activity against human HCT15 cells after 48 hrs; assay type: functional; conditions: Homo sapiens, HCT-15, 48 h; how it was run: as §1
HT-29 = assay: Antiproliferative activity against human HT29 cells after 48 hrs; assay type: functional; conditions: HT-29, 48 h; how it was run: as §1
KM12 = assay: Antiproliferative activity against human KM12 cells after 48 hrs; assay type: functional; conditions: Homo sapiens, KM12, 48 h; how it was run: as §1
SW-620 = assay: Antiproliferative activity against human SW620 cells after 48 hrs; assay type: functional; conditions: SW-620, 48 h; how it was run: as §2
SF-295 = assay: Antiproliferative activity against human SF295 cells after 48 hrs; assay type: functional; conditions: SF-295, 48 h; how it was run: as §1
SNB-19 = assay: Antiproliferative activity against human SNB19 cells after 48 hrs; assay type: functional; conditions: SNB-19, 48 h; how it was run: as §1
MCF7 = assay: Antiproliferative activity against human MCF7 cells after 48 hrs; assay type: functional, cell-based; conditions: MCF7, 48 h
CCRF-CEM = assay: Antiproliferative activity against human CCRF-CEM cells after 48 hrs; assay type: functional; how it was run: as §1
RPMI-8226 = assay: Antiproliferative activity against human RPMI8226 cells after 48 hrs; assay type: functional; conditions: RPMI-8226, 48 h; how it was run: as §1
A549 = assay: Antiproliferative activity against human A549 cells after 48 hrs; assay type: functional; conditions: A549, 48 h; how it was run: as §1
[1] = read-out: Log LC50 (the source's name) (converted)

Work on C[C@@H](NC(=O)CCCCCCCCCCCCCCC[n+]1ccccc1)[C@@H](O)c1ccccc1.[Br-] yielded a GI50 (LOX IMVI) of 3.55 µM, an LC50 (LOX IMVI) of 51.3 µM and a TGI (LOX IMVI; read-out: Log TGI (converted)) of 13.5 µM. The GI50 (M14) was 3.39 µM, the LC50 (M14) was 8.32 µM and the TGI (M14; read-out: Log TGI (converted)) was 3.89 µM. The GI50 (SK-MEL-2) was 2.19 µM, the TGI (SK-MEL-2; read-out: Log TGI (converted)) was 4.37 µM and the GI50 (UACC-257) was 1.58 µM. It also gave a TGI (UACC-257; read-out: Log TGI (converted)) of 3.39 µM, a GI50 (UACC-62) of 1.48 µM and an LC50 (UACC-62) of 5.75 µM. It also gave a TGI (UACC-62; read-out: Log TGI (converted)) of 2.88 µM, a GI50 (OVCAR-3) of 1.1 µM and a TGI (OVCAR-3; read-out: Log TGI (converted)) of 2.4 µM. For the same molecule, the GI50 (SK-OV-3) was 3.09 µM, the CC50 (SK-OV-3; [1]) was 60.3 µM and the TGI (SK-OV-3; read-out: Log TGI (converted)) was 13.5 µM. It also gave a GI50 (A498) of 12.9 µM, a CC50 (A498; [1]) of 61.7 µM and a TGI (A498; read-out: Log TGI (converted)) of 28.2 µM. For the same molecule, the GI50 (CAKI-1) was 1.38 µM, the CC50 (CAKI-1; [1]) was 66.1 µM and the TGI (CAKI-1; read-out: Log TGI (converted)) was 30.2 µM. It also gave a GI50 (RXF 393) of 4.57 µM, a CC50 (RXF 393; [1]) of 97.7 µM and a TGI (RXF 393; read-out: Log TGI (converted)) of 24 µM. The GI50 (SN12C) was 1.74 µM, the LC50 (50% net cell kill) (SN12C) was 7.76 µM and the TGI (SN12C; read-out: Log TGI (converted)) was 3.63 µM. For the same molecule, the GI50 (TK-10) was 4.9 µM, the CC50 (TK-10; [1]) was 40.7 µM and the TGI (TK-10; read-out: Log TGI (converted)) was 15.8 µM. For the same molecule, the GI50 (PC-3) was 1.38 µM, the LC50 (PC-3) was 15.1 µM and the TGI (PC-3; read-out: Log TGI (converted)) was 3.98 µM. For the same molecule, the GI50 (DU-145) was 3.47 µM, the CC50 (DU-145; [1]) was 49 µM and the TGI (DU-145; read-out: Log TGI (converted)) was 15.1 µM. The GI50 (MDA-MB-435) was 1.58 µM, the GI50 (MDA-MB-435; Homo sapiens, MDA-MB-435, 48 h) was 1.78 µM and the LC50 (MDA-MB-435; Homo sapiens, MDA-MB-435, 48 h) was 5.5 µM. The TGI (MDA-MB-435; Homo sapiens, MDA-MB-435, 48 h, read-out: Log TGI (converted)) was 2.95 µM, the GI50 (T47D) was 1.55 µM and the CC50 (T47D; [1]) was > 100 µM. For the same molecule, the TGI (T47D; read-out: Log TGI (converted)) was 6.46 µM, the GI50 (HOP-62) was 2.69 µM and the CC50 (HOP-62; [1]) was 38 µM. For the same molecule, the TGI (HOP-62; read-out: Log TGI (converted)) was 8.91 µM, the GI50 (NCI-H226) was 4.17 µM and the CC50 (NCI-H226; [1]) was > 100 µM. The TGI (NCI-H226; read-out: Log TGI (converted)) was 22.9 µM, the GI50 (NCI-H322M) was 11 µM and the CC50 (NCI-H322M; [1]) was 49 µM. It also gave a TGI (NCI-H322M; read-out: Log TGI (converted)) of 22.9 µM, a GI50 (NCI-H522) of 1.48 µM and a TGI (NCI-H522; read-out: Log TGI (converted)) of 3.63 µM. It also gave a GI50 (HCC 2998) of 1.51 µM, a CC50 (HCC 2998; [1]) of 6.03 µM and a TGI (HCC 2998; read-out: Log TGI (converted)) of 3.02 µM. It also gave a GI50 (HCT-116) of 3.39 µM, an LC50 (HCT-116) of 58.9 µM and a TGI (HCT-116; read-out: Log TGI (converted)) of 13.2 µM. The GI50 (HCT-15) was 17.8 µM, the LC50 (HCT-15) was 58.9 µM and the TGI (HCT-15; read-out: Log TGI (converted)) was 32.4 µM. The GI50 (HT-29) was 1.58 µM, the LC50 (HT-29) was 7.59 µM and the TGI (HT-29; read-out: Log TGI (converted)) was 3.47 µM. It also gave a GI50 (KM12) of 1.74 µM, a CC50 (KM12; [1]) of 5.75 µM and a TGI (KM12; read-out: Log TGI (converted)) of 3.16 µM. For the same molecule, the GI50 (SW-620) was 4.27 µM, the LC50 (concentration killing 50% of cells) (SW-620) was 66.1 µM and the TGI (SW-620; read-out: Log TGI (converted)) was 17.4 µM. For the same molecule, the GI50 (SF-295) was 8.32 µM, the LC50 (SF-295) was 63.1 µM and the TGI (SF-295; read-out: Log TGI (converted)) was 24 µM. The GI50 (SNB-19) was 1.58 µM, the TGI (SNB-19; read-out: Log TGI (converted)) was 3.09 µM and the GI50 (MCF7) was 1.58 µM. The LC50 (MCF7) was 8.51 µM, the TGI (MCF7; read-out: Log TGI (converted)) was 3.72 µM and the GI50 (CCRF-CEM) was < 0.01 µM. The GI50 (RPMI-8226) was 0.288 µM, the CC50 (RPMI-8226; [1]) was 5.13 µM and the TGI (RPMI-8226; read-out: Log TGI (converted)) was 1.91 µM. The GI50 (A549) was 4.37 µM, the CC50 (A549; [1]) was > 100 µM and the TGI (A549; read-out: Log TGI (converted)) was 43.7 µM.
